Laboratory results published in ChEMBL document CHEMBL1134785, “Synthesis and biological evaluation of prostaglandin-F alkylphosphinic acid derivatives as bone anabolic agents for the treatment of osteoporosis” (J Med Chem, 2001).

Experiments:
Rattus norvegicus [1] = test: Endosteal mineralizing surface Histomorphometrically after a dose of 100 ug/kg in tibial diaphysis; assay type: functional
Summary of the method: (§1)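 Six-month-old rats, bilaterally ovariectomized, 6-8 per group, on natural chow. After 60 days they received once-daily subcutaneous dosing for 60 days at 0.01–3.0 mg/kg. Vehicle was acetate-buffered saline with methylcellulose and polyoxyethylenesorbitan monooleate. Labels were xylenol orange 90 mg/kg before treatment and calcein 10 mg/kg 14 and 4 days before sacrifice. Tibial histomorphometry was read under fluorescent light, with ANOVA/LSD versus vehicle.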

Rattus norvegicus [2] = test: Mineralizing surface/bone surface(%) measured Histomorphometrically after a dose of 100 ug/kg in proximal tibial metaphysis; assay type: functional
Summary of the method: (§2)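 Ovariectomized six-month-old rats, 6-8 per group, were dosed subcutaneously once daily at 0.01–3.0 mg/kg for 60 days, starting 60 days after surgery. Vehicle was acetate-buffered saline, methylcellulose and polyoxyethylenesorbitan monooleate. Labels were xylenol orange 90 mg/kg pretreatment and calcein 10 mg/kg at 14 and 4 days before necropsy. Histomorphometry covered the proximal tibial metaphysis, 1–4 mm distal to the growth plate–metaphyseal junction. ANOVA/LSD versus vehicle.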

Rattus norvegicus [3] = test: Trabecular no (mm)measured Histomorphometrically after a dose of 30 ug/kg in proximal tibial metaphysis; assay type: functional, Trabecula
Summary of the method: (§3)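 Six-month-old rats were ovariectomized, and 60 days later daily subcutaneous dosing began for 60 days, with vehicle of acetate-buffered saline, methylcellulose and polysorbate. Xylenol orange (90 mg/kg) labelled bone pre-treatment and calcein (10 mg/kg) 14 and 4 days pre-sacrifice. Histomorphometry covered the proximal tibial metaphysis 1-4 mm distal to the growth plate-metaphyseal junction. Groups were 6-8 rats, compared by ANOVA/LSD vs vehicle.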

Rattus norvegicus [4] = test: Trabecular no (mm)measured Histomorphometrically after a dose of 3000 ug/kg in proximal tibial metaphysis; assay type: functional, Trabecula; summary of the method: as §3
Rattus norvegicus [5] = test: Bone formation rate/bone volume (%/year) bone measured histomorphometrically after a dose of 100 ug/kg in proximal tibial metaphysis; assay type: functional; conditions: at 100 µg/kg
Rattus norvegicus [6] = test: Mineralizing surface/bone surface(%) measured Histomorphometrically after a dose of 30 ug/kg in proximal tibial metaphysis; assay type: functional; summary of the method: as §2
Rattus norvegicus [7] = test: Directly measured thickness(um) using micro Computed Tomography(CT) after a dose of 30 ug/kg in Vertebral Bone; assay type: functional
Summary of the method: (§4)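 Micro-CT of the fifth lumbar vertebra, measuring cancellous bone volume and architecture. Rats were 6 months old, OVX 60 days before treatment, then dosed daily for 60 days. Test-agent doses were 10–3000 µg/kg, given as a once-daily subcutaneous injection; 6 mg/kg/day was given to the positive-control group. Groups were compared with vehicle by ANOVA plus LSD test.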

Rattus norvegicus [8] = test: Periosteal mineral apposition rate ([…]) measured Histomorphometrically after a dose of 10 ug/kg in tibial diaphysis; assay type: functional; summary of the method: as §1
Rattus norvegicus [9] = test: Mineral apposition rate ([…])bone measured Histomorphometrically after a dose of 1000 ug/kg in tibial diaphysis; assay type: functional; summary of the method: as §1
Rattus norvegicus [10] = test: Bone Volume /Tissue Volume (%)measured using micro Computed Tomography(CT) after a dose of 100 ug/kg in Vertebral Bone; assay type: functional; conditions: at 100 µg/kg
Rattus norvegicus [11] = test: Marrow area (mm) measured Histomorphometrically after a dose of 1000 ug/kg in tibial diaphysis; assay type: functional; summary of the method: as §1
Rattus norvegicus [12] = test: Directly measured thickness(um) using micro Computed Tomography(CT) after a dose of 1000 ug/kg in Vertebral Bone; assay type: functional; summary of the method: as §4
Rattus norvegicus [13] = test: Endosteal eroded surface(%) measured Histomorphometrically after a dose of 100 ug/kg in tibial diaphysis; assay type: functional
Summary of the method: (§5)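 Tibial histomorphometry in 6-month-old rats, OVX 60 days before treatment, then daily injection for 60 days. Vehicle was acetate-buffered saline with methylcellulose and polyoxyethylenesorbitan monooleate. Rats received xylenol orange 90 mg/kg before treatment and calcein 10 mg/kg at 14 and 4 days pre-sacrifice. Rats were killed by cardiac puncture under ketamine/xylazine. Groups were compared with vehicle by ANOVA plus LSD test.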

Rattus norvegicus [14] = test: Endosteal eroded surface(%) measured Histomorphometrically after a dose of 300 ug/kg in tibial diaphysis; assay type: functional; summary of the method: as §5
Rattus norvegicus [15] = test: Trabecular thickness […] measured Histomorphometrically after a dose of 30 ug/kg in proximal tibial metaphysis; assay type: functional, Trabecula; summary of the method: as §3
Rattus norvegicus [16] = test: Endosteal mineralizing surface Histomorphometrically after a dose of 1000 ug/kg in tibial diaphysis; assay type: functional; summary of the method: as §1
Rattus norvegicus [17] = test: connectivity density (mm-3) using micro Computed Tomography(CT) after a does of 30 ug/kg in Vertebral Bone; assay type: functional
Summary of the method: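 Rats were ovariectomized at 6 months of age and, after 60 days, dosed subcutaneously once daily for 60 days, with vehicle of acetate-buffered saline, methylcellulose and polysorbate. At necropsy the fifth lumbar vertebra was scanned by micro-CT to obtain cancellous architecture. Groups were 6-8 rats; results were compared to vehicle by ANOVA with least significant difference test.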

Rattus norvegicus [18] = test: Mineral apposition rate ([…])bone measured Histomorphometrically after a dose of 3000 ug/kg in tibial diaphysis; assay type: functional; summary of the method: as §1
Rattus norvegicus [19] = test: Mineral apposition rate ([…])bone measured Histomorphometrically after a dose of 10 ug/kg in tibial diaphysis; assay type: functional; summary of the method: as §1
Rattus norvegicus [20] = test: Tissue area (mm) measured Histomorphometrically after a dose of 30 ug/kg in tibial diaphysis; assay type: functional
Summary of the method: (§6)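 Rats on natural chow (1.46% Ca) were bilaterally ovariectomized at 6 months and left untreated for 60 days. They then received once-daily subcutaneous doses for 60 days, with vehicle of acetate-buffered saline, methylcellulose and polysorbate. Xylenol orange (90 mg/kg) was given before treatment and calcein (10 mg/kg) 14 and 4 days before sacrifice. Tibiae were analysed by fluorescent histomorphometry, 6-8 rats/group, ANOVA/LSD vs vehicle.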

Rattus norvegicus [21] = test: Derived trabecular thickness (um) measured using micro Computed Tomography(CT) after a dose of 300 ug/kg in Vertebral Bone; assay type: functional, Trabecula; summary of the method: as §4
Rattus norvegicus [22] = test: Bone formation rate/tissue volume (%/year) bone measured histomorphometrically after a dose of 30 ug/kg in proximal tibial metaphysis; assay type: functional; conditions: at 30 µg/kg
Rattus norvegicus [23] = test: Periosteal mineralizing surface (%) measured Histomorphometrically after a dose of 3000 ug/kg in tibial diaphysis; assay type: functional; summary of the method: as §6
Rattus norvegicus [24] = test: Bone Volume /Tissue Volume (%)measured using micro Computed Tomography(CT) after a dose of 30 ug/kg in Vertebral Bone; assay type: functional; conditions: at 30 µg/kg
Rattus norvegicus [25] = test: Derived trabecular no […]measured using micro Computed Tomography(CT) after a dose of 3000 ug/kg in Vertebral Bone; assay type: functional, Trabecula; summary of the method: as §4
Rattus norvegicus [26] = test: Marrow area (mm) measured Histomorphometrically after a dose of 10 ug/kg in tibial diaphysis; assay type: functional; summary of the method: as §1
[27] = Dissociation constant was determined; assay type: physicochemical
Rattus norvegicus [28] = test: Derived trabecular no […]measured using micro Computed Tomography(CT) after a dose of 30 ug/kg in Vertebral Bone; assay type: functional, Trabecula; summary of the method: as §4
Rattus norvegicus [29] = test: Bone formation rate/bone volume (%/year) bone measured histomorphometrically after a dose of 1000 ug/kg in proximal tibial metaphysis; assay type: functional; conditions: at 1000 µg/kg
Rattus norvegicus [30] = test: Bone formation rate/bone volume (%/year)bone measured Histomorphometrically after a dose of 300 ug/kg in proximal tibial metaphysis; assay type: functional; conditions: at 300 µg/kg
Rattus norvegicus [31] = test: Periosteal mineralizing surface (%) measured Histomorphometrically after a dose of 30 ug/kg in tibial diaphysis; assay type: functional; summary of the method: as §6
Rattus norvegicus [32] = test: Bone Volume /Tissue Volume (%)measured using micro Computed Tomography(CT) after a dose of 300 ug/kg in Vertebral Bone; assay type: functional; conditions: at 300 µg/kg

## CP(=O)(O)CCC/C=C\C[C@@H]1[C@@H](/C=C/[C@@H](O)COc2ccccc2)[C@H](O)C[C@@H]1O
Rattus norvegicus [1]
  Endosteal mineralizing surface: 22.28%
Rattus norvegicus [2]
  Activity: 27.11%
Rattus norvegicus [3]
  Trabecular no.: 0.87 1/mm
Rattus norvegicus [4]
  Trabecular no.: 1.51 1/mm
Rattus norvegicus [5]
  Activity: 320.16%
Rattus norvegicus [6]
  Activity: 30.59%
Rattus norvegicus [7]
  Directly measured thickness: 126 µm
Rattus norvegicus [8]
  Periosteal mineral apposition rate: 0.49 µm day-1
Rattus norvegicus [9]
  Mineral apposition rate: 1.01 µm/day
Rattus norvegicus [10]
  Activity: 38.04%
Rattus norvegicus [11]
  Marrow area: 0.86 mm²
Rattus norvegicus [12]
  Directly measured thickness: 128 µm
Rattus norvegicus [13]
  Endosteal eroded surface: 2.3%
Rattus norvegicus [14]
  Endosteal eroded surface: 1.32%
Rattus norvegicus [15]
  Trabecular thickness: 41.2 µm
Rattus norvegicus [16]
  Endosteal mineralizing surface: 35.29%
Rattus norvegicus [17]
  Connectivity density: 59.2 mm**-3
Rattus norvegicus [18]
  Mineral apposition rate: 1.03 µm/day
Rattus norvegicus [19]
  Mineral apposition rate: 0.71 µm/day
Rattus norvegicus [20]
  Tissue area: 5.19 mm
Rattus norvegicus [21]
  Derived trabecular thickness: 79.5 µm
Rattus norvegicus [22]
  Activity: 17.55%
Rattus norvegicus [23]
  Periosteal mineralizing surface: 11.109%
Rattus norvegicus [24]
  Activity: 34.58%
Rattus norvegicus [25]
  Derived trabecular number: 4.71 mm-1
Rattus norvegicus [26]
  Marrow area: 0.93 mm²
[27]
  pKa: 3.1
Rattus norvegicus [28]
  Derived trabecular number: 4.44 mm-1
Rattus norvegicus [29]
  Activity: 251.82%
Rattus norvegicus [30]
  Activity: 322.61%
Rattus norvegicus [31]
  Periosteal mineralizing surface: 26.23%
Rattus norvegicus [32]
  Activity: 38.61%
